Rows were chosen to be rich in hits. Some 3.8% of all compounds tested hit in one or more screens of this group.
GPR7 antagonist: GPR7 receptor antagonists, primary screen, cell-based, fluorescence, single concentration | AID 1861, 2009 | GPR7-expressing cells, fluorescence antagonist assay | Neuropeptides B/W receptor type 1 (Homo sapiens), P48145 | hit rate 1.1% among 290,000 | inhibition, % at 4.4 µM; in the data active = inhibition above about 16%, passing the limit was not always enough;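 also: cells stimulated with the agonist NPW; 0% = agonist with vehicle and 100% = vehicle without agonist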
MPTP block: mitochondrial permeability transition pore inhibitors, primary screen, biochemical, isolated mouse mitochondria, absorbance; Ca2+ swelling absorbance, 30 min; inhibition, % at 10 µM; hit rate 1.4% among 360,000;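 active = inhibition of 50% or more, scaled per plate between neutral and stimulator controls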;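 also: 0% = DMSO wells given calcium and 100% = 1 mM EGTA wells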
CHO parental Ca: ATP-evoked calcium signal inhibitors, parental CHO, primary screen, counter-screen for OX1R antagonist project, cell-based, fluorescence, Fluo-8 calcium dye; hit rate 0.63% among 330,000; AID 463079, 2010; inhibition, % at 5.6 µM; parental CHO-K1, ATP-induced calcium, Fluo-8 fluorescence;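 active = inhibition above that plate's mean sample inhibition plus 3 SD, cut at about 26% in these data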;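 also: 0% = ATP-challenged DMSO wells and 100% = DMSO wells without ATP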
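Test system: untransfected parental CHO cell line. Compound: one dose, 5.6 µM nominal. Detection: intracellular calcium via Fluo-8 no-wash fluorescent dye. Measure: % inhibition. Benchmarks: ATP-challenged DMSO wells low, unchallenged DMSO wells high.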
OX1R antag-1: OX1R (HCRTR1) antagonists, primary screen, fluorescence, CHO/OX1R cells, Fluo-8 calcium, orexin A. Fluo-8 calcium fluorescence. inhibition, % at 5 µM. hit rate 0.43% among 330,000;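 active = inhibition above its plate's threshold, mean inhibition of all tested compounds on the plate plus 3 SD, cut at about 37% in these data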;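 also: 0% = orexin A challenge wells and 100% = SB-334867-A antagonist wells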
Target sequence (O43613 whole entry, looked up): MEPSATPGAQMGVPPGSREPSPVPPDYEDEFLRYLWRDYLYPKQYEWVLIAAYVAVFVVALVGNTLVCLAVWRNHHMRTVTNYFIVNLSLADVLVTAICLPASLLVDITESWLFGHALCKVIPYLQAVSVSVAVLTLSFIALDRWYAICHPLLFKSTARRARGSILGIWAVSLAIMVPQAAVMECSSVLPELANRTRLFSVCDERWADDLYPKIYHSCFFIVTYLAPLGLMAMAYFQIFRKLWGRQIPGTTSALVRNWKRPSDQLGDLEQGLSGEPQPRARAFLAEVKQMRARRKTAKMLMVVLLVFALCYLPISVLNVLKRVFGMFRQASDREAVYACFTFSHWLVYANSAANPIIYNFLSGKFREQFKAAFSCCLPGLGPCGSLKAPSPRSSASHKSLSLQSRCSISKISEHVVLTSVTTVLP
OX1R antag-2: antagonists of human orexin 1 receptor (OX1R); OX1R-expressing cells, FRET antagonist read-out; hit rate 1.8% among 330,000; inhibition, % at 6.6 µM; in the data active = inhibition mostly above about 38%, no sharp cut-off; inactive = mostly below about 40%;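 also: 0% = agonist challenge alone and 100% = reference antagonist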
The depositor's hits bear a star; . = no result shown.

SMILES	GPR7 antagonist	MPTP block	CHO parental Ca	OX1R antag-1	OX1R antag-2
COc1c(OC(C)=O)c(=O)n2c3ccccc3c3ccnc1c32	.	0	-12	-14	52*
C(#Cc1ccc2c(c1)COc1c3ccccc3nn1-2)c1ccccc1	.	1	-16	-50	18
Cc1cc(C)n2nc(Nc3ccccc3)cc2n1	-3	0	-20	-2	49*
COc1ccc(-c2cc(-c3c(O)c(OC)c4occc4c3OC)[nH]n2)cc1OC	-13	3	-18	62*	70*
CC(Cc1cccs1)NC(=O)Nc1ccc(F)cc1 (stereo not given)	-2	5	1	-2	24
C=CCN(CC=C)S(=O)(=O)c1ccc(NC(=O)COc2ccccc2OC)cc1	7	-3	38*	6	20
O=C(N/N=C/c1ccco1)c1cc([N+](=O)[O-])cc([N+](=O)[O-])c1	-13	1	-14	-6	64*
Cc1ccccc1OCCC(=O)N1CCN(S(=O)(=O)c2ccc(Br)cc2)CC1	.	0	.	.	.
O=c1c2ccccc2ncn1-c1ccc([N+](=O)[O-])cc1[N+](=O)[O-]	9	3	18	-11	58*
O=c1c2c([N+](=O)[O-])cc([N+](=O)[O-])cc2nc2ccccn12	-15	2	-5	3	73*
CC[N+](CC)(CC)CCOc1ccc(/C=C/c2ccccc2)cc1	.	6	3	1	13
Cc1cc(C(=O)Nc2ccc3c(c2)CCC3)ccc1[N+](=O)[O-]	.	41	-22	13	45*
CCOC(=O)N1CCN(C(=O)c2ccc3c(c2)N(Cc2ccccc2)CCS3)CC1	18	2	-5	-43	3
CC1=NN(c2ccccc2)C(=O)/C1=C/N(C)C	-10	1	3	-17	5
CN(C)S(=O)(=O)c1ccccc1C#N	3	0	3	0	6
O=C(NCC1CCCN1S(=O)(=O)c1cccs1)c1cccc(Cl)c1 (stereo not given)	.	-2	-23	-12	53*
CC(SCc1ccccc1)C(=O)N/N=C/c1ccc(OCC(=O)NCc2ccco2)cc1 (stereo not given)	-4	2	-2	24	56*
Cc1ccnc(NS(=O)(=O)c2cccc3nsnc23)c1	8	0	-9	4	127*
CCn1c2ccccc2c2cc(/C=N/NC(=O)c3ccc(O)cc3)ccc21	-10	-3	-21	9	76*
Cc1ccc(OCCCn2ccnc2)c(Br)c1	-8	0	-15	-7	7
COc1ccccc1N1CC(C)(C)C(=O)N(C(=O)c2ccc(C)cc2)C1=S	13	5	-12	-1	6
Cn1c(Cc2ccccc2)nnc1SCC(=O)NC1CC1	3	-1	-9	-13	-5
O=C(Nc1cccc([N+](=O)[O-])c1)c1cccc(C(=O)Nc2cccc([N+](=O)[O-])c2)c1	-14	19	13	-3	11
COc1cccc(Nc2cc(C)c3ccccc3n2)c1	-1	1	-28	-30	49*
O=C1CC(N2CCN(c3ccc(F)cc3)CC2)C(=O)N1Cc1cccs1 (stereo not given)	-7	-3	-14	-24	22
SMILES	GPR7 antagonist	MPTP block	CHO parental Ca	OX1R antag-1	OX1R antag-2
O=C(CSc1nnc(Cc2ccccc2)n1-c1ccccc1)NNC(=O)Cc1ccccc1	2	0	-13	-16	57*
O=C(Nc1cccc(C(F)(F)F)c1)C1Cc2c(-c3ccccc3)ccnc2O1 (stereo not given)	.	2	.	.	.
CC(=O)Nc1cccc(NC(=O)COC(=O)CO/N=C(\C)c2ccc3c(c2)OCO3)c1	12	0	-8	22	74*
O=C(Cc1cccs1)Nc1nnc(CCc2ccccc2)s1	14*	0	-12	-23	-1
CCOc1ccccc1-c1ccc2nccn2c1	.	-1	.	.	.
COc1cc(C(=O)NCc2cccnc2)ccc1OCC(=O)Nc1cccc(C(F)(F)F)c1	.	4	43*	29	25
COc1cccc(O)c1CN1CCC(C(=O)Nc2ccc(Oc3cccnc3)cc2)CC1	4	18	0	-10	20
O=C(NS(=O)(=O)Oc1ccc(F)cc1F)OC[C@@H]1CCCN2CCCCC12 (stereo not given in full)	-13	-1	10	6	13
COC(=O)c1c(C)[nH]c(C)c1C(=O)c1ccccc1Cc1ccccc1	.	-2	-12	-10	47*
CCNC(=O)C1CCCN(C(=O)c2ccccc2OC(F)(F)F)CC1 (stereo not given)	.	1	.	.	.
CC(C)CC(=O)NC(=S)Nc1ccc(S(=O)(=O)NC(C)(C)C)cc1	-6	8	-6	7	26
COc1ccc2c(c1)c(C(C)=O)c(C)n2CCc1ccc(OC)c(OC)c1	-13	1	-17	-24	7
Cc1ccc(S(=O)(=O)N2CCC(=O)N([C@H](COCc3ccc(C(F)(F)F)cc3)C(C)C)CC2)cc1	.	0	.	.	.
Cc1cccc2c1-c1sc(C(=O)Nc3cccnc3)cc1CO2	3	0	-28	34	56*
N#Cc1cc(Oc2cccc3cccnc23)c(-n2nnc3ccccc32)cc1C#N	-12	-2	22	46*	18
Cc1csc(SCC(=O)c2cc(C)n(Cc3cccs3)c2C)n1	6	7	42*	6	57
CCOC(=O)Cc1csc(NC(=O)CN2CCOCC2)n1	-5	0	-1	-11	0
Cc1ccc(-c2noc(CCCN3C(=O)c4ccccc4C3=O)n2)cc1	-4	2	-19	-22	18
O=C(/C=C/c1cccc([N+](=O)[O-])c1)NCCSCc1ccccc1Cl	-6	35	-18	-39	27
COc1ccc(-c2cc(C(=O)OCC(=O)N3CCOCC3)c3ccccc3n2)cc1	.	1	-21	27	55*
Cc1ccc(-n2c(N)c(C(=O)Nc3c(C)n(C)n(-c4ccccc4)c3=O)c3nc4ccccc4nc32)cc1C	20	.	38*	37	16
NS(=O)(=O)c1ccc(CNS(=O)(=O)c2ccc3ccccc3c2)cc1	4	-2	8	-1	28
Cc1ccc(OCC(=O)Nc2ccc([N+](=O)[O-])cn2)cc1C	-2	26	42*	-8	18
OCCN1CCN(CC(O)COc2ccc(Cl)cc2)CC1 (stereo not given)	-7	3	-1	-7	14

Compound activity deposited in PubChem BioAssay by several laboratories.
